According to publication PMC4344132 (Cell, 2014):
No end group written: not given here.

How the values were obtained:
[1] = tested on: AF9 occupancy on MYC in HeLa cells; experiment: AF9 occupancy on MYC in HeLa cells treated with GCN5/PCAF inhibitor; type: cell-based; settings: Figure S5C
Procedure, shortened: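 HeLa cells (endogenous AF9 has no ChIP-grade antibody, so a line stably expressing Flag-AF9 was used) were treated with the GCN5/PCAF inhibitor. Cells were crosslinked with 1% formaldehyde for 10 min, then quenched with 125 mM glycine. Nuclei were sonicated and immunoprecipitated with 2–4 µg antibody overnight at 4°C, collected with Staph A cells, washed and reverse-crosslinked. MYC DNA was quantified by SYBR Green qPCR. Differences were tested by two-way unpaired Student's t-test.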

[2] = tested on: histone H3 acetylation in HeLa cells; experiment: Histone H3 acetylation level in HeLa cells treated with GCN5/PCAF inhibitor; type: cell-based; settings: Figure S5C
[3] = target: human AF9 YEATS (1–138) (human) (UniProt P42568); experiment: ITC
AF9 YEATS domain = target: T1, AF9 YEATS domain (Homo sapiens, UniProt P42568); experiment: Isothermal titration calorimetry; type: binding; settings: ITC; different frames of the H3K9ac peptides; Figure 4A
T1 sequence (P42568 1-138 limits assumed): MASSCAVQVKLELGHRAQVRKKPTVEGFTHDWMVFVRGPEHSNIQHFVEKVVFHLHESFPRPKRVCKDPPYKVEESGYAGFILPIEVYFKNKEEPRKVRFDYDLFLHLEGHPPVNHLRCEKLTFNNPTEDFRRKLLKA

Compound: Clc1ccc(-c2csc(NN=C3CCCC3)n2)cc1 [CPTH2]
- AF9 occupancy on MYC [1]: reduced
- histone H3 acetylation levels [2]: reduced

Compound: H3K9ac peptide with H3R8 substituted with alanine
- fold binding reduction against the H3K9ac peptide [3]: 200 fold

Compound: H3K18ac peptide (ITC)
- Kd [3]: 11 µM

Compound: H3K27ac peptide (ITC)
- Kd [3]: 7 µM

Compound: H3_7–11K9ac: H3K9ac peptide frame 7–11 (ARK(Ac)ST)
- binding (in words) (AF9 YEATS domain): no binding
